In ChEMBL document CHEMBL1136957, “Semisynthesis and antiproliferative evaluation of a series of 3'-aminoflavones” (Bioorg Med Chem Lett, 2009):
pIC50: −log10 of the molar value. Calls of active or inactive are those of the source. No cut-off for these calls is given here.

Experiments:
[1] = system: KB; test: Cytotoxicity against human KB cells at 1 uM after 72 hrs by MTS assay; format: functional
[2] = system: HL-60; test: Induction of apoptosis in human HL60 cells assessed as caspase 3/7 activation at 100 uM relative to control; format: functional
In short: (§1)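 Apoptosis read in HL60 human leukemia cells as caspase 3/7 activity, using DEVD-AMC as substrate. Reported as the optimal compound concentration with fold activation.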

[3] = system: HL-60; test: Induction of apoptosis in human HL60 cells assessed as caspase 3/7 activation at 1 uM relative to control; format: functional; in short: as §1
[4] = Inhibition of tubulin assembly at 66 uM
In short: (§2)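 Tubulin assembly inhibition run by the Zavala and Guenard method. Reported as percent inhibition at 6.6 x 10^-5 M, or as IC50 for selected compounds.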

[5] = system: KB; test: Cytotoxicity against human KB cells after 72 hrs by MTS assay; format: functional, cell-based
[6] = Ratio of IC50 for drug to deoxypodophyllotoxin for tubulin assembly
In short: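 Inhibition of tubulin assembly was run by the Zavala and Guénard method. Compounds were screened at 6.6 × 10^-5 M, and an IC50 was determined only for the most antiproliferative ones. The value is that IC50 divided by the IC50 of deoxypodophyllotoxin, the reference.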

[7] = system: HL-60; test: Induction of apoptosis in human HL60 cells assessed as caspase 3/7 activation at 0.1 uM relative to control; format: functional; in short: as §1
[8] = Inhibition of tubulin assembly; in short: as §2
[9] = system: HL-60; test: Induction of apoptosis in human HL60 cells assessed as caspase 3/7 activation at 10 uM relative to control; format: functional; in short: as §1

COc1ccc(-c2cc(=O)c3c(O)c(OC)c(OC)c(OC)c3o2)cc1[N+](=O)[O-]
inhibition at 1 µM [1]: 2%

COc1ccc(-c2cc(=O)c3c(OC)c(OC)c(OC)c(OC)c3o2)cc1N
inhibition at 1 µM [1]: 6% | fold change (FC) [2]: inactive

COc1ccc(-c2oc3c(OC)c(OC)c(OC)c(O)c3c(=O)c2Br)cc1N
inhibition at 1 µM [1]: 55% | fold change (FC) [3]: 3.6

COc1ccc(-c2cc(=O)c3c(OC)c(OC)c(OC)c(OC)c3o2)cc1[N+](=O)[O-]
inhibition at 1 µM [1]: 3%

COc1ccc(-c2oc3c(OC)c(OC)c(OC)c(O)c3c(=O)c2Cl)cc1N
inhibition [4]: 15% | inhibition at 1 µM [1]: 86% | fold change (FC) [3]: 4.5 | pIC50 [5]: 6.85

COc1cc(O)c2c(=O)cc(-c3ccc(OC)c(N)c3)oc2c1
inhibition at 1 µM [1]: 30% | fold change (FC) [2]: inactive

COc1ccc(-c2oc3c(OC)c(OC)c(OC)c(O)c3c(=O)c2OC)cc1O
Ratio IC50 [6]: 3 | fold change (FC) [7]: 5.7 | inhibition at 1 µM [1]: 92% | pIC50 [8]: 5.00 | pIC50 [5]: 7.70

COc1ccc(-c2oc3c(OC)c(OC)c(OC)c(O)c3c(=O)c2Br)cc1[N+](=O)[O-]
inhibition at 1 µM [1]: 23%

COc1ccc(-c2cc(=O)c3c(O)c(OC)c(OC)c(OC)c3o2)cc1O
Ratio IC50 [6]: 27 | fold change (FC) [9]: 5.2 | fold change (FC) [3]: 3.8 | pIC50 [8]: 4.07 | pIC50 [5]: 7.10

COc1ccc(-c2cc(=O)c3c(OC)c(OC)c(OC)c(OC)c3o2)cc1 [TANGERETIN]
inhibition at 1 µM [1]: 12% | fold change (FC) [2]: inactive

COc1ccc(-c2cc(=O)c3c(O)cc(O)cc3o2)cc1N
inhibition at 1 µM [1]: 7% | fold change (FC) [2]: 4

COc1ccc(-c2cc(=O)c3c(O)c(OC)c(OC)c(OC)c3o2)cc1N
inhibition [4]: 27% | inhibition at 1 µM [1]: 83% | fold change (FC) [3]: 6 | pIC50 [5]: 6.80

COc1ccc(-c2cc(=O)c3c(O)c(OC)c(OC)c(OC)c3o2)cc1 [GARDENIN B]
inhibition at 1 µM [1]: 28% | fold change (FC) [2]: 3.8
